Screening data as filed in PubChem.
TRPC4 PAM: allosterically enhances the mouse TRPC4 cation channel; Q9QUQ5; HEK293 TRPC4beta/mu-opioid, DAMGO EC20, Fluo-4 Ca2+ flux; active compounds read high; B-score at 10 µM; 0.42% of 310,000 active; AID 2227;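 active = B-score of calcium response area above 5 SD of library B-scores, with initial fluorescence ratio within 5 SD of library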;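 also: B-score of integrated fluorescence ratio over time as area under calcium response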
TRPC4 inh: blocks the mouse TRPC4 cation channel; Q9QUQ5; HEK293 TRPC4beta/mu-opioid, DAMGO-evoked Fluo4 calcium flux; active compounds read low; B-score at 10 µM; 0.39% of 300,000 active; AID 2247;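 active = B-score over 3 SD under the library average, no early fluorescence shift, positive overall ratio signal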
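Material: HEK293 cells with stable TRPC4beta plus mu-opioid receptor expression / Probe or stimulus: DAMGO in two steps, submaximal then maximal / Compound: single concentration per test compound / Technique: kinetic Fluo4 fluorescence imaging of calcium influx / Read-out: per-well B score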
TRPC6 inhibitor: blocks the mouse TRPC6 cation channel | HEK293-TRPC6, membrane potential dye, ACh-evoked depolarization; active compounds read low | B-score at 10 µM | 1.1% of 310,000 active | AID 2553;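 active = B-score under library mean minus 3 SD, initial fluorescence not abnormally high, positive integrated signal ratio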;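 also: B-score derived from integrated fluorescence ratio over the kinetic read; more negative B-score means stronger inhibition of depolarization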
TRPC4 act: opens the mouse TRPC4 cation channel. Q9QUQ5. HEK293 TRPC4beta/mu-opioid, Fluo4 calcium fluorescence; active compounds read high. B-score at 10 µM. 0.49% of 310,000 active. AID 2237;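 active = B-score above 5 SD of library B-scores, and initial fluorescence ratio not above library mean plus 5 SD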;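 also: positive B-score marks a calcium rise read as TRPC4 activation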
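Assay system: HEK293 cells stably co-expressing mouse TRPC4beta and mu-opioid receptor / Timing: Fluo4 dye loading 45 min at room temperature, 110 s recording / Signal: Fluo4 calcium-sensitive dye fluorescence, kinetic, 1 Hz baseline / Read-out: integrated baseline-normalised fluorescence ratio, converted to per-well B score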
TRPC6 activator: activates the mouse TRPC6 cation channel. B-score at 10 µM. 0.13% of 310,000 active. HEK293-TRPC6 membrane potential dye fluorescence; active compounds read high;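 active = B-score of the integrated fluorescence ratio above library mean plus 3 SD, and starting fluorescence ratio within library mean plus 5 SD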;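 also: higher score means more depolarization so channel activation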
Kir21 block: inhibitors of mouse Kir2.1 inward-rectifier potassium channel; P35561; HEK293-Kir2.1, FluxOR thallium flux fluorescence; active compounds read low; B-score at 10 µM; 0.85% of 310,000 active;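 active = fluorescence ratio B-score at or below minus 3 SD of library scores, with starting-brightness B-score within 2 SD, cut at about -4.2 in these data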;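 also: channel flux triggered by added potassium and thallium sulfate stimulus; B-score of peak minus minimum fluorescence over baseline after thallium stimulus; more negative B-score means stronger Kir2.1 block with less thallium influx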
The depositor's hits bear a star; i = inactive. A selection: hits, their analogues and other compounds. The true share with any hit is near 2.9%.

SMILES	TRPC4 PAM	TRPC4 inh	TRPC6 inhibitor	TRPC4 act	TRPC6 activator	Kir21 block
COc1ccccc1C(CNC(=S)NCc1ccccc1)N1CCCC1 (stereo not given)	i	i	i	i	i	-2.08
COc1cc(-c2n[nH]c(=S)n2/N=C/c2cccn2C)cc(OC)c1OC	i	i	i	52*	i	0.12
c1ccc(CCNCCCOc2cccc3ccccc23)cc1	i	i	i	66*	i	-16.3*
COC(=O)[C@]1(C)N[C@H](c2ccc(-c3ccc(F)cc3)cc2)[C@@H]2C(=O)N(C)C(=O)[C@@H]21	i	i	i	i	i	0.53
COc1ccc(CCn2c(=N)c(C(=O)NC3CCCCC3)cc3c(=O)n4ccccc4nc32)cc1	i	i	i	i	i	-1.04
C=CCn1c(CCNC(=O)c2ccco2)nc2ccccc21	i	i	i	168*	i	0.61
COc1ccc(/C=C/C(=O)OCC(=O)Nc2ccc(Cl)c(S(=O)(=O)N(C)C)c2)cc1OC	i	i	i	i	i	1.24
CC(=O)c1ccc(C(=O)Nc2nnc(-c3ccc(Cl)cc3)o2)cc1	i	i	i	i	i	0.41
O=C(CN1CCOCC1)Nc1ccccc1Sc1ccccc1	i	i	i	i	i	-6.3*
Cc1ncsc1CCOC(=O)c1cccnc1	i	i	i	i	i	1.8
COc1ccc(C[C@H]2CN3C(=NC[C@@H]3C(C)C)N2C[C@H](C)NC(=O)c2ccc(C)c(Br)c2)cc1	i	i	i	i	i	-7.9*
COc1cccc(OCCCN2CCCCC2)c1	i	i	i	i	i	0.83
Cc1cccc(C)c1OCC(O)CN (stereo not given)	i	i	i	163*	i	0.22
CN(CC(=O)Nc1ccccc1C(F)(F)F)C(=O)COc1ncnc2ccccc12	i	i	i	i	i	-0.18
COC(=O)c1ccc(/C=N/OCC(=O)NC2CCCC(C)C2C)cc1 (stereo not given)	i	i	i	i	i	-1.82
OCC1(Cc2ccc(Cl)cc2)CCN(Cc2ccccc2F)CC1	i	-6*	i	i	i	-1.17
CCCCN(CC)CCCNC(=O)C1c2ccccc2C(=O)N(C)C1c1cn(C)c2ccccc12 (stereo not given)	i	i	i	80*	i	-1.37
O=C(COc1ccc(Br)cc1)N1CCN(S(=O)(=O)/C=C/c2ccccc2)CC1	11*	i	i	i	i	1.12
C=CCNc1nc(C(=O)OCC(=O)Nc2c(Cl)cccc2C(F)(F)F)cs1	i	i	i	i	i	-0.38
CCOC(=O)CCc1c(C)nc(-n2[nH]c(C)c(CCO)c2=O)[nH]c1=O	i	i	i	i	i	0.17
CN(CC/C=C1/c2ccccc2CSc2ccccc21)CCCO	i	i	i	i	i	-0.04
O=C(CSc1nc2ccccc2o1)Nc1ccccc1N1CCOCC1	i	i	i	i	i	-8.77*
CCOc1cc(N2CCOCC2)c(OCC)cc1NC(=O)c1ccc2ccccc2n1	11*	i	i	i	i	0.29
O=C(OCCCCN1C(=O)c2ccccc2C1=O)c1ccc(S(=O)(=O)N2CCCC2)cc1	17*	i	i	i	i	0.91
O=c1cc(CSc2ccc(Cl)cc2)nc(-c2ccccn2)[nH]1	i	i	i	i	i	0.08
Cc1ccc(NC2=Nc3ccccc3CC2)cc1	i	i	i	54*	i	0.97
CN(c1ccccc1)c1nccc(=O)[nH]1	i	i	i	i	i	1.01
COc1ccc(C2NCCc3c2[nH]c2ccccc32)cc1CN1CCc2cc(OC)c(OC)cc2C1C (stereo not given)	i	-8*	i	47*	i	-4.01
COc1ccc(F)cc1CN1CCN(C(=O)CCC(=O)Nc2nnc(C(C)C)s2)CC1	i	i	i	69*	i	1.99
